From ChEMBL document CHEMBL1158955, “Biologically active metabolites from Xenorhabdus spp., Part 1. Dithiolopyrrolone derivatives with antibiotic activity” (1991)
In brackets after ≈: the same amount, converted by molar mass.

Tests used:
Micrococcus luteus = assay: Antimicrobial activity against Micrococcus luteus BTA 433 after 18 hrs by broth dilution method; format: functional; conditions: BTA 433, 18 h
Summary of the method: (§1)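 Broth dilution in TS broth in 24-well dishes. Compound dissolved in DMSO and diluted from a starting concentration of 2.5%. Inocula were grown from fresh TS agar plates in TS broth at 37° to A525 0.5, then diluted 10^-4. Incubation was 37° for 18 h. Turbidity was read by eye and confirmed by plating onto TS agar. MIC is the last dilution giving ≤20 colonies.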

Shigella sonnei = assay: Antimicrobial activity against Shigella sonnei BTA 431 after 18 hrs by broth dilution method; format: functional; conditions: BTA 431, 18 h; summary of the method: as §1
Escherichia coli = assay: Antimicrobial activity against Escherichia coli K88 BTA 430 after 18 hrs by broth dilution method; format: functional; conditions: K88 BTA 430, 18 h; summary of the method: as §1
Candida albicans = assay: Antimicrobial activity against Candida albicans ATCC 10231 after 18 hrs by broth dilution method; format: functional; conditions: ATCC 10231, 18 h; summary of the method: as §1
Helicoverpa punctigera [1] = assay: Insecticidal activity in Heliothis punctigera assessed as weight reduction at 37.5 ug.cm'-2 relative to control; format: functional; design: scale not given: the % may be the effect or the level left
Summary of the method: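 Diet-surface feeding test. Molten artificial diet was poured 1 cm deep in 24-well plates, and test material in DMSO (30 μl) was spread on the surface; controls got DMSO only. Once dry, one first-instar H. punctigera larva was placed per well (16 wells per dose) and the well was capped. After 7 days at 28°, mortality was scored and surviving larvae were weighed.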

Helicoverpa punctigera [2] = assay: Insecticidal activity in Heliothis punctigera assessed as mortality at 150 ug.cm'-2 by larval feeding assay; format: functional
Summary of the method: (§2)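 Artificial diet set in 24-well plates to 1 cm depth; 30 μl of test material in DMSO spread over the surface, with DMSO-only controls. After drying, one first-instar Heliothis punctigera larva placed per well, 16 wells per dose, and each well closed with a polypropylene ball. Held 7 days at 28°, then scored for mortality and survivors weighed; LC50 derived by probit analysis.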

Proteus mirabilis = assay: Antimicrobial activity against Proteus mirabilis BTA 585 after 18 hrs by broth dilution method; format: functional; conditions: BTA 585, 18 h; summary of the method: as §1
Salmonella typhimurium = assay: Antimicrobial activity against Salmonella Typhimurium BTA 438 after 18 hrs by broth dilution method; format: functional, Salmonella enterica subsp. enterica serovar Typhimurium; conditions: Salmonella enterica, BTA 438, 18 h; summary of the method: as §1
Streptococcus pyogenes = assay: Antimicrobial activity against Streptococcus pyogenes IMR-RNSH after 18 hrs by broth dilution method; format: functional; summary of the method: as §1
Pseudomonas aeruginosa = assay: Antimicrobial activity against Pseudomonas aeruginosa BTA 429 after 18 hrs by broth dilution method; format: functional; conditions: BTA 429, 18 h; summary of the method: as §1
Helicoverpa punctigera [3] = assay: Insecticidal activity in Heliothis punctigera assessed as mortality at 37.5 ug.cm'-2 by larval feeding assay; format: functional; summary of the method: as §2
Bacillus cereus = assay: Antimicrobial activity against Bacillus cereus BTA 432 after 18 hrs by broth dilution method; format: functional; conditions: BTA 432, 18 h; summary of the method: as §1
Staphylococcus aureus = assay: Antimicrobial activity against Staphylococcus aureus ATCC 6538P after 18 hrs by broth dilution method; format: functional; summary of the method: as §1
Helicoverpa punctigera [4] = assay: Insecticidal activity in Heliothis punctigera assessed as mortality by larval feeding assay; format: functional; summary of the method: as §2

## CC(C)CCCC(=O)Nc1c2sscc-2[nH]c1=O [XENORHABDIN 2]
Micrococcus luteus
  MIC: 0.156 mg/L (≈ 0.549 µM)
Shigella sonnei
  MIC: > 100 mg/L
Escherichia coli
  MIC: > 100 mg/L
Candida albicans
  MIC: > 100 mg/L
Helicoverpa punctigera [1]
  Activity: 64.7%
Helicoverpa punctigera [2]
  Activity: 100%
Proteus mirabilis
  MIC: > 100 mg/L
Salmonella typhimurium
  MIC: > 100 mg/L
Streptococcus pyogenes
  MIC: 1.25 mg/L (≈ 4.4 µM)
Pseudomonas aeruginosa
  MIC: > 100 mg/L
Helicoverpa punctigera [3]
  Activity: 18.8%
Bacillus cereus
  MIC: 3.13 mg/L (≈ 11 µM)
Staphylococcus aureus
  MIC: 20 mg/L (≈ 70.3 µM)
Helicoverpa punctigera [4]
  LC50: 59.5 ug.cm'-2
